# Screening results deposited in PubChem by several laboratories.
# TbMetRS inhib: T. brucei MetRS inhibitors, primary screen, biochemical, luminescence; 360,000 tested, 0.4% active; inhibition, % at 11.9 µM; purified T. brucei MetRS, ATP depletion, Kinase-Glo luminescence; AID 624268, 2012;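 active = inhibition above a per-plate cutoff of the control wells' mean inhibition plus 3 SD, cut at about 5.5% in these data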;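 note: 0% = DMSO wells median and 100% = median of wells with control inhibitor compound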
#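 Material: T. brucei methionyl-tRNA synthetase, purified; reagent: substrates ATP, L-methionine and bulk Escherichia coli tRNA; dosing: 11.9 µM single point; timing: 15 min plus 2 h at 25 °C; detection: luminescence of leftover ATP; evaluation: % inhibition; control set: DMSO-only wells as low control; replicates: singlicate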
# H9c2 protect: cardioprotection against H2O2-induced cell death, primary screen, uHTS, H9c2 cells, ATPLite luminescence; 360,000 tested, 0.63% active; H9c2 cardiomyocytes, H2O2 injury protection, 2 h; AID 588492, 2011; protection from H2O2 cell death, % at 20 µM;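 active = compounds giving at least 50% protection of heart cells from peroxide-induced death in the single-dose screen, raw or plate-pattern-corrected value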;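 note: 0% = DMSO wells with peroxide and 100% = DMSO wells without peroxide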
# Rin1-Abl PPI inh: inhibitors of Rin1-Abl protein binding, primary screen, biochemical, TR-FRET. 360,000 tested, 0.4% active. Tyrosine-protein kinase ABL1 (Homo sapiens) + Ras and Rab interactor 1 (Homo sapiens), …. inhibition, % at 7.35 µM. AID 588664, 2011; in the data active = inhibition above about 5%, passing the limit was not always enough
# PKA-R1A activ: activators of PKA-R1A holoenzyme, primary screen, biochemical, fluorescence polarization, Cy5-IP20, bovine R1A, mouse PKAc. cAMP-dependent protein kinase type I-alpha regulatory subunit (Bos taurus) + …. PKA-R1A dissociation; scaled: DMSO 0%, 113 µM cGMP 100%. activation, % at 11.4 µM. 340,000 tested, 0.083% active. AID 504707, 2011;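 active = percent activation above the mean of all tested compounds plus 3 SD, cut at about 19% in these data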;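 note: higher means more PKAc released from R1A so a rise in polarization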
# PKA-R2B activ: activators of PKA-R2B holoenzyme, primary screen, biochemical, fluorescence polarization, Cy5-IP20, human | 340,000 tested, 0.079% active | AID 504700, 2011 | cAMP-dependent protein kinase catalytic subunit beta (Homo sapiens) + cAMP-dependent … | activation, % at 11.4 µM | PKA-R2B holoenzyme dissociation; R2B truncated from residue 108, S112A mutant; 0% DMSO only, 100% 113 µM cGMP;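 active = activation above a cutoff set at the mean over all compounds plus 3 SD, cut at about 18% in these data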;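 note: higher means more holoenzyme dissociation and a rise in polarization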
# Rin1-Abl confirm: Rin1-Abl binding inhibitor retest, confirmation, biochemical, TR-FRET | shares compounds with Rin1-Abl PPI inh | purified proteins | inhibition, % at 7.35 µM | 1,300 tested, 49% active | AID 602124, 2011
# GFP quencher: GFP fluorescence inhibitors and quenchers, artefact control for Rin1-Abl interaction inhibitor project, biochemical; shares compounds with Rin1-Abl PPI inh; inhibitors/quenchers counterscreen; inhibition, % at 6.75 µM; 1,300 tested, 8.5% active;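 note: ABL1-eGFP fusion protein alone without its partner RIN1-SBP; 0% = protein with vehicle and 100% = wells lacking protein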
# GFP quench dose: GFP fluorescence inhibitors and quenchers, dose response, artefact control for Rin1-Abl interaction inhibitor project, biochemical; shares compounds with Rin1-Abl PPI inh; AID 602182, 2012; IC50, µM; 230 tested, under 10 active; GFP fluorescence interference/quenching counterscreen; call rule not given here;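 note: ABL1-eGFP fusion protein alone without its RIN1 binding partner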
# Active calls of the source: *; . = not tested or not shown. Rows were chosen to be rich in hits. Some 1.5% of all compounds tested hit in one or more screens of this group. Cut-off read from the data, not from the text of the source, unless noted: active = inhibition above about 6.5%; inactive = the rest.
SMILES,TbMetRS inhib,H9c2 protect,Rin1-Abl PPI inh,PKA-R1A activ,PKA-R2B activ,Rin1-Abl confirm,GFP quencher,others
OC(c1ccc(F)c(F)c1)c1ncc(-c2ccc(Cl)cc2)[nH]1 (stereo unspecified),5,-9,1,.,.,.,.,
CC1=NN(c2ccc(Cl)cc2)C(=O)C1,1,-8,14*,3,-9,0,1,
COCCn1c(N)c(N(Cc2ccccc2)C(=O)c2ccc(-c3ccc(Cl)cc3)o2)c(=O)[nH]c1=O,-1,25,-2,0,-1,.,.,
O=C(Nc1c(C(=O)N2CCCC2)cnn1-c1ccccc1)c1cccc(F)c1,-1,0,-4,7,-2,.,.,
CCCCCc1nnc(NC(=O)c2ccc(N3CCCC3=O)cc2)s1,0,-5,1,-7,-10,.,.,
COCCN=c1scc(-c2cccs2)n1/N=C/c1ccc(O)c(O)c1O,0,30,13*,-2,-1,11*,10*,
CCOC(=O)c1ccccc1NC(=O)c1cccc([N+](=O)[O-])c1,0,2,9.8*,0,-1,-3,0,
CN(C)CCNc1ncnc2c1sc1nc(N3CCOCC3)c3c(c12)CC(C)(C)SC3,0,-15,27*,4,-4,26*,2,GFP quench dose=>68
CN(Cc1cnccn1)C(=O)C1CCC(=O)N(CCc2ccccc2)C1 (stereo unspecified),0,-1,25*,11,-3,29*,1,GFP quench dose=>68
COc1ccc(CNC(=O)c2ccc(NC(=O)CC3SC(N4CCCC4)=NC3=O)cc2)cc1 (stereo unspecified),0,1,7.8*,-4,-1,7.5*,-1,
CCCCOc1ccc(C(=O)N=c2sccn2C)cc1OC,0,-2,20*,-3,-1,12*,1,
O=C(NNS(=O)(=O)c1ccc(C(F)(F)F)cc1)c1cnn(-c2ccccc2)c1C(F)(F)F,0,-4,1,1,-9,.,.,
COC(=O)COc1cccc(NC(=O)COc2ccccc2)c1,0,-14,7.5*,-18,3,-1,0,
Cc1ccc(N2CC(C(=O)Nc3cccc(S(=O)(=O)N4CCOCC4)c3)CC2=O)cc1 (stereo unspecified),0,-6,-2,0,9,.,.,
O=C(NCC(=O)N(Cc1cccs1)C(C(=O)NC1CCCCC1)c1ccncc1)c1ccco1 (stereo unspecified),-1,3,-5,-4,-3,.,.,
Cc1cc(=O)n2nc(N3CCCC(C(=O)N4CCc5ccccc54)C3)sc2n1 (stereo unspecified),-1,4,13*,5,8,17*,1,
OCCN1CCN(c2ncnc3c2sc2nc(N4CCOCC4)c4c(c23)CCC4)CC1,0,32,15*,-11,-16,23*,2,GFP quench dose=>68
Cc1cc(C)c2cc(C#N)c(NCCCNC(=O)c3ccncc3)nc2c1,-1,24,-7,-5,1,.,.,
O=C(NC(=S)Nc1ccccc1N1CCOCC1)c1ccc(-c2ccccc2F)o1,-1,20,0,-5,6,.,.,
COc1cc(Cl)ccc1OCc1cc(C(=O)N2CCCCC2c2cccnc2)no1 (stereo unspecified),0,-1,10*,3,-6,1,0,
COc1ccccc1-c1cc2c(c3c1ccn3C)C1CCC2C1 (stereo unspecified),-1,-3,5,.,.,.,.,
COc1cc2c(cc1OC)C(C)N(C(=O)c1ccc(Br)o1)CC2 (stereo unspecified),0,-5,11*,2,-23,5,2,
COc1ccc(C2/C(=C(/O)c3ccccc3)C(=O)C(=O)N2C)cc1OC (stereo unspecified),0,7,1,1,3,.,.,
NC(=O)C1CCN(C(=O)c2cnn(-c3ccccc3)c2NC(=O)c2cccc(F)c2)CC1,1,1,23*,8,6,1,1,
O=C(O)c1cccc(Cn2c(Cl)c(/C=N/NC(=O)c3ccccc3O)sc2=O)c1,5,7,5.2*,1,0,-4,3,
SMILES,TbMetRS inhib,H9c2 protect,Rin1-Abl PPI inh,PKA-R1A activ,PKA-R2B activ,Rin1-Abl confirm,GFP quencher,others
CCCn1c(N)c(C(=O)COC(=O)CNC(=O)c2ccc(C)c(C)c2)c(=O)n(C)c1=O,0,-1,9.4*,7,5,0,-4,
N=c1n(Cc2ccc(Cl)cc2)c2ccccc2n1CC(O)COc1ccccc1 (stereo unspecified),0,-22,0,-3,-2,.,.,
COc1ccc(OCC(=O)Nc2ccccc2C(=O)NC2CC2)cc1,0,8,-4,-2,3,.,.,
Cc1ccc(C2=NOC(C)(c3nnc(-c4ccncc4)o3)C2)cc1 (stereo unspecified),0,-3,15*,2,-1,2,0,
Cc1cccc(N2CC(C(=O)Nc3ccc(S(=O)(=O)N4CCCCC4)cc3)CC2=O)c1C (stereo unspecified),0,-7,13*,-5,-3,13*,0,
C[C@@H]1O[C@@H](O[C@@H]2[C@@H](O)[C@H](OCCc3ccc(O)c(O)c3)O[C@H](CO)[C@H]2OC(=O)/C=C/c2ccc(O)c(O)c2)[C@H](O)[C@H](O)[C@H]1O,0,5,31*,-7,-4,34*,2,
CC1=Nc2ccccc2NC(=O)C1Sc1nnc(C)s1 (stereo unspecified),-1,-6,6.4*,-2,-1,3,1,
CCOC(=O)CCCCC(=O)c1[nH]c(=O)[nH]c1CSc1nc(-c2ccccc2)c(C#N)c(=O)[nH]1,-2,13,61*,5,5,75*,1,GFP quench dose=>68
COc1cc(OC)cc(C(=O)NNC(=O)CCNS(=O)(=O)c2ccc(Br)cc2)c1,0,1,5,2,2,.,.,
